Measured values taken from publication PMC7609460 (Heliyon, 2020).

Tests used:
Format in all cases: cell-based
U87MG glioblastoma cells = experiment: Resazurin reduction assay; conditions: Homo sapiens, U-87 MG, 72 h
Method in brief: (§1)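 Resazurin reduction read after 72 h at 37 °C in humidified 5% CO2; fluorescence at 544 nm excitation and 590 nm emission. Test samples were dissolved in DMSO (final ≤0.1%). IC50 is the concentration that gives 50% inhibition of proliferation, derived by linear regression. Degree of resistance is IC50 in the resistant line divided by IC50 in its parental line. Selectivity index is IC50 in AML12 divided by IC50 in HepG2.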

CCRF-CEM leukemia cells = experiment: Resazurin reduction assay; conditions: Homo sapiens, 72 h
Method in brief: as §1

[1] = tested on: MDA-MB-231-pcDNA breast adenocarcinoma cells; experiment: Resazurin reduction assay; conditions: 72 h
Method in brief: as §1

[2] = tested on: MDA-MB-231-BCRP breast adenocarcinoma cells; experiment: Resazurin reduction assay; conditions: for IC50: MDA-MB-231/BCRP, 72 h
Method in brief: as §1

normal AML12 hepatocytes = experiment: Resazurin reduction assay; conditions: for IC50: Mus musculus, AML12, 72 h; for Selectivity index: ratio IC50 AML12 hepatocytes / IC50 HepG2
Method in brief: as §1

[3] = tested on: HCT116 (p53-/-) colon adenocarcinoma cells; experiment: Resazurin reduction assay; conditions: for IC50: Homo sapiens, HCT-116, 72 h; for Degree of resistance: ratio IC50 HCT116 (p53-/-) / IC50 HCT116 (p53+/+)
Method in brief: as §1

[4] = tested on: HCT116 (p53+/+) colon cancer cells; experiment: Resazurin reduction assay; conditions: Homo sapiens, HCT-116, 72 h
Method in brief: as §1

[5] = tested on: HepG2 hepatocarcinoma cells; experiment: Resazurin reduction assay; conditions: Homo sapiens, HepG2, 72 h
Method in brief: as §1

[6] = tested on: CEM/ADR5000 leukemia cells (P-glycoprotein-overexpressing); experiment: Resazurin reduction assay; conditions: for IC50: Homo sapiens, ADR5000, 72 h; for Degree of resistance: ratio IC50 CEM/ADR5000 / IC50 CCRF-CEM
Method in brief: as §1

[7] = tested on: U87MG.ΔEGFR glioblastoma cells; experiment: Resazurin reduction assay; conditions: for IC50: 72 h; for Degree of resistance: ratio IC50 U87MG.ΔEGFR / IC50 U87MG
Method in brief: as §1

CCRF-CEM cells [8] = experiment: Cell cycle distribution by flow cytometry; conditions: 24 h treatment
Method in brief: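 CCRF-CEM cells (1×10^6) were treated for 24 h under standard culture conditions with various concentrations of test sample, or with DMSO (0.1% final) as control. Cell-cycle phases were read by flow cytometry from propidium iodide fluorescence of individual nuclei. At least three independent experiments, each with three repetitions.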

CCRF-CEM cells [9] = experiment: Flow cytometric analysis of ROS production; conditions: 24 h, 50 μM, non-treated cells 0.6%

Row | SMILES | IC50 (U87MG glioblastoma cells) | IC50 (CCRF-CEM leukemia cells) | IC50 [1] | IC50 [2] | IC50 [3] | IC50 [4] | IC50 [5] | IC50 [6] | IC50 [7] | IC50 (normal AML12 hepatocytes) | Selectivity index (normal AML12 hepatocytes) | Degree of resistance [6] | Degree of resistance [3] | Degree of resistance [7] | cell cycle arrest phase (CCRF-CEM cells [8]) | Degree of resistance ([2]; ratio IC50 MDA-MB-231-BCRP / IC50 MDA-MB-231-pcDNA) | ROS levels (CCRF-CEM cells [9])
1 | COc1cc(-c2cc(=O)c3c(O)cc(O[C@@H]4O[C@H](CO)[C@@H](O)[C@H](O)[C@H]4O)cc3o2)ccc1O [Compound 3, chrysoeriol-7-O-β-D-glucopyranoside] | 24.9 ± 2.19 µM | 20.8 ± 1.76 µM | > 100 µM | > 100 µM | 28.4 ± 1.72 µM | 30.7 ± 4.04 µM | 34.2 ± 2.86 µM | 18.7 ± 1.25 µM | 21.1 ± 0.92 µM | > 100 µM | > 2.92 | 0.90 | – | – | – | – | –
2 | O=c1cc(-c2ccc(O)cc2)oc2cc(O[C@@H]3O[C@H](CO)[C@@H](O)[C@H](O)[C@H]3O)cc(O)c12 [Compound 4, Apigenin-7-O-β-D-glucopyranoside] | > 100 µM | 10.4 ± 1.17 µM | > 100 µM | > 100 µM | > 100 µM | > 100 µM | > 100 µM | > 100 µM | > 100 µM | > 100 µM | – | > 9.62 | – | – | – | – | –
3 | OO [H2O2, Hydrogen peroxide] | – | – | – | – | – | – | – | – | – | – | – | – | – | – | – | – | 94.30%

Now from value to compound, other results behind:

Row | IC50 (U87MG glioblastoma cells) | IC50 (CCRF-CEM leukemia cells) | IC50 [1] | IC50 [2] | IC50 [3] | IC50 [4] | IC50 [5] | IC50 [6] | IC50 [7] | SMILES | IC50 (normal AML12 hepatocytes) | Selectivity index (normal AML12 hepatocytes) | Degree of resistance [6] | Degree of resistance [3] | Degree of resistance [7] | cell cycle arrest phase (CCRF-CEM cells [8]) | Degree of resistance ([2]; ratio IC50 MDA-MB-231-BCRP / IC50 MDA-MB-231-pcDNA) | ROS levels (CCRF-CEM cells [9])
4 | 22.7 ± 2.2 µM | 11 ± 0.97 µM | > 100 µM | > 100 µM | 30.4 ± 2.55 µM | 28.3 ± 1.07 µM | 29 ± 1.77 µM | 27 ± 1.29 µM | 18.9 ± 1.06 µM | O=c1cc(-c2ccc(O)c(O)c2)oc2cc(O)cc(O)c12 [Compound 6, luteolin] | > 100 µM | > 3.45 | 2.46 | 1.07 | 0.83 | – | – | –
5 | 0.26 ± 0.03 µM | 0.02 µM | 0.13 ± 0.01 µM | 0.79 ± 0.08 µM | 1.78 ± 0.08 µM | – | 4.56 ± 0.48 µM | – | 0.98 ± 0.07 µM | COc1cccc2c1C(=O)c1c(O)c3c(c(O)c1C2=O)C[C@@](O)(C(=O)CO)C[C@@H]3O[C@H]1C[C@H](N)[C@H](O)[C@H](C)O1 [Doxorubicin, reference compound] | 52.9 ± 4.09 µM | – | – | 3.73 | 3.79 | S and G2/M phase arrest | 6.14 | –
